From PubChem BioAssay
Rows were chosen to be rich in hits. Some 2.1% of all compounds tested hit in one or more screens of this group.
CHRM5 agonist: CHRM5 agonism in calcium assay; CHO-K1 hM5 cells, Fluo-8 calcium fluorescence; 0% DMSO wells, 100% maximal acetylcholine response; activation, % at 3 µM; actives 0.19% (n = 360,000); AID 624037;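 active = activation above the run's mean over test compounds plus 3 SD, cut at about 23% in these data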;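 note: signal is peak over basal fluorescence ratio across the kinetic read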
CHRM1 PAM: potentiates human M1 receptor response to acetylcholine | CHO-K1 hM1, Fluo-8 calcium fluorescence, ACh EC20; 0% = ACh EC20, 100% = maximal ACh | P11229 | activation, % at 3 µM | AID 588819 | actives 0.088% (n = 360,000); in the data active = activation above about 19%, passing the limit was not always enough
Target sequence (P11229 whole entry, looked up): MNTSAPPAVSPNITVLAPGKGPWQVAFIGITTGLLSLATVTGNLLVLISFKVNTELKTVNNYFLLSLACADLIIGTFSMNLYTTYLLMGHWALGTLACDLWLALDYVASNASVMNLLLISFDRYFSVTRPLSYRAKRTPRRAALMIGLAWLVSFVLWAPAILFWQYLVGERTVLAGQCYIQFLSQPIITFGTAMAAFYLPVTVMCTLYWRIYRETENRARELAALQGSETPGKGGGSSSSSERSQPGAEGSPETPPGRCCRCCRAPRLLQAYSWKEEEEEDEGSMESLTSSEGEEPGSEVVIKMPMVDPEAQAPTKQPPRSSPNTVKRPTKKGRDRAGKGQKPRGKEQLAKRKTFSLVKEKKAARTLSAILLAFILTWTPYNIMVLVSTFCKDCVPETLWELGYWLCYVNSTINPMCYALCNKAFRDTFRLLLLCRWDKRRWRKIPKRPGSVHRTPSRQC
CHRM1 antagonist: human CHRM1 antagonism; P11229; CHO-K1 hM1, Fluo-8 calcium fluorescence, ACh EC80 antagonist; inhibition, % at 3 µM; actives 1.3% (n = 360,000);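 active = percent inhibition above its own plate's cutoff, namely the mean of that plate's compound wells plus 3 SD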;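 note: peak over basal fluorescence ratio during 140 s after agonist addition; 0% = ACh EC80 plus DMSO and 100% = DMSO alone without agonist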
CHRM5 PAM: CHRM5 positive allosteric modulation. P08912. CHO-K1 hM5, Fluo-8 calcium, ACh EC20 PAM; 0% = ACh EC20, 100% = ACh EC100. activation, % at 3 µM. actives 0.3% (n = 360,000);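 active = activation above the run cutoff, the mean activation of all test compounds plus 3 SD, cut at about 18% in these data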
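Probe or stimulus: acetylcholine, EC20 level; Assay system: human M5 receptor in CHO-K1 cells; Schedule: compound preincubation 140 s before EC20 acetylcholine addition; Technique: intracellular calcium via Fluo-8 fluorescence; Dosing: single-point, 3 µM nominal; Read-out basis: percent activation from peak-over-basal fluorescence ratio, scaled EC20-to-EC100 acetylcholine; Repeats: one well per compound, no replicates.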
CHRM5 antagonist: CHRM5 antagonism in calcium assay; AID 624040; CHO-hM5 cells, Fluo-8 calcium fluorescence, ACh EC80; actives 0.59% (n = 360,000); inhibition, % at 3 µM;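 active = inhibition above a per-plate cutoff, the mean of that plate's test compounds plus 3 SD, cut at about 27% in these data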;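 note: 0% = acetylcholine EC80 with DMSO and 100% = DMSO without agonist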
CHRM1 agonist: human M1 muscarinic receptor agonism; CHO-K1 hM1, Fluo-8 calcium fluorescence, agonist mode; 0% DMSO, 100% acetylcholine EC100; activation, % at 3 µM; actives 0.33% (n = 360,000); AID 588814;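 active = activation above the run's mean compound activation plus 3 SD, cut at about 16% in these data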;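 note: peak over basal fluorescence ratio within a 140 s kinetic read after compound addition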
Starred values were filed as active, the others as inactive; nt = not tested or not shown.

SMILES | CHRM5 agonist | CHRM1 PAM | CHRM1 antagonist | CHRM5 PAM | CHRM5 antagonist | CHRM1 agonist
CSC1=NCCN1C(=O)C(C)(C)Oc1ccc(Cl)cc1 | 3 | 3 | -2 | -3 | 1 | -3
O=C(NCC(=O)N1CCN(C/C=C/c2ccccc2)CC1)c1ccc(OC(F)F)cc1 | 0 | -6 | 28 | -5 | -3 | 14
O=C(c1cc(C2CC2)nn1-c1ccccc1)N1CCN(c2ccccn2)CC1 | -4 | -21 | 30* | -10 | 0 | -8
Cc1cccc(OCC(=O)Oc2ccc(Cl)cc2)c1 | 0 | 13 | 2 | 4 | 2 | 0
COc1cc(NC(=O)c2cc3ccccc3cc2O)c(OC)cc1Cl | 5 | -12 | 23 | -12 | 17 | -2
O=C(OCCN1C(=O)c2cccc3c(N4CCOCC4)ccc(c23)C1=O)c1ccc(Cl)cc1Cl | 1 | -3 | 9 | -4 | 8 | 2
COC(=O)c1ccc(/C(O)=C(\C#N)c2nc3ccccc3s2)cc1 | 9 | 12 | -9 | 0 | 0 | 12
CC1Cc2ccccc2N1S(=O)(=O)c1cccc(C(=O)NCc2ccco2)c1 (configuration not stated) | -8 | 6 | -13 | -7 | 21 | -3
COc1ccc(CN2CCN(C(=O)CCC(=O)Nc3nnc(C(F)(F)F)s3)CC2)cc1F | -3 | -9 | 9 | 2 | -5 | -3
C=CCNc1nc(NCCO)nc(N2CCCC2)n1 | -9 | 4 | -7 | 14 | -1 | -3
CCN1CCn2c3c(c4cccc(C)c42)CCCC31 (configuration not stated) | -3 | 6 | -15 | 2 | -1 | -4
Cc1c(C(=O)NNC(=O)c2ccccc2O)oc2ccccc12 | -1 | 0 | -2 | -7 | 4 | -1
CCOC(=O)c1ccc(S(=O)(=O)N2CCN(C/C=C/c3ccccc3)CC2)cc1 | 3 | -3 | 6 | 4 | 5 | -4
COc1ccc(Br)cc1C=NNS(=O)(=O)c1ccc(C)cc1 | 0 | -19 | 33* | -5 | 11 | 1
CC(=O)c1ccc(NC(=S)NCc2ccc(Cl)cc2Cl)cc1 | 8 | -8 | 20 | -25 | 29* | 5
CN(C)CC/C=C1\c2cc(F)ccc2CSc2ccccc21 | -2 | -26 | 99* | -18 | 98* | -11
Cc1ccc(NC(=S)N(CCN(C)C)Cc2cc3cc(C)cc(C)c3[nH]c2=O)cc1 | 9 | 9 | -14 | 2 | 4 | -13
COc1ccc(C(=O)Nc2nc3ccccc3s2)c(OC)c1 | -6 | -2 | -7 | -3 | 10 | -6
C/C(N)=C(/C#N)C(=O)COC(=O)c1cc(S(=O)(=O)N2CCCCC2)ccc1C | -2 | 1 | -3 | -7 | 3 | -3
COc1cc(Cl)c(C)cc1NC(=O)CN(C)Cc1cccc(OC)c1OC | -5 | -2 | 10 | -8 | 12 | -2
CC[C@H]1C(O)C[C@H]2CCN3C(=O)CCC[C@H]1[C@H]23 (some centres not stated) | 0 | 7 | -4 | 5 | -10 | -1
C=CCn1c(C)c(C(C)=O)c(N2CCN(C(c3ccccc3)c3ccccc3)CC2)nc1=S | -9 | -15 | 35* | -11 | 7 | -3
CC(CNC(=O)c1cc(COc2ccc3ncccc3c2)on1)c1ccccc1 (configuration not stated) | 6 | -14 | 43* | -18 | 30* | 2
COc1cc2c(cc1NC(=S)Nc1ccccc1C)oc1ccccc12 | -7 | 25* | -15 | 9 | -13 | -5
CC(C)(C)n1nnnc1C(c1cccs1)N(Cc1cccnc1)Cc1ccco1 (configuration not stated) | -16 | -19 | 98* | -48 | 70* | -2
SMILES | CHRM5 agonist | CHRM1 PAM | CHRM1 antagonist | CHRM5 PAM | CHRM5 antagonist | CHRM1 agonist
CC1CCCN(CCOCCOc2ccc(Br)cc2Cl)C1 (configuration not stated) | -7 | -27 | 42* | -5 | 2 | -12
COc1ccc(-c2cc(-c3nc4ccccn4c3NCc3ccccc3)ccc2OC)cc1 | 0 | -32 | 87* | -38 | 48* | 4
O=C(CNC(=O)C1CCCCC1)OCC(=O)c1cccc(Cl)c1 | 1 | 5 | -7 | 0 | 8 | -2
CCOC(=O)N1CCN(C2=Nc3cccc4cccc2c34)CC1 | -7 | -23 | 84* | -10 | 10 | -8
CC1Sc2ccc(S(=O)(=O)N3CCC(C(=O)NCC(C)c4ccccc4)CC3)cc2NC1=O (configuration not stated) | 2 | -17 | 46* | -15 | 18 | 1
O=C(O)c1cn(Cc2ccccc2)c2ccccc2c1=O | 0 | -11 | 62* | 0 | -4 | 82*
CCOC(=O)C1CCCN(c2cc(C)nc3cc(-c4ccc(F)cc4)nn23)C1 (configuration not stated) | 13 | -26 | 24 | -8 | -2 | 46*
CC1(C)CC(=O)C=C(Nc2ccc(O)c(C(=O)O)c2)C1 | 9 | 30* | -38 | 12 | -20 | 2
CC1CCN(CCc2nc3cc(NC(=O)NC4CCCCC4)ccc3n2C)CC1 | -12 | -19 | 36* | 3 | -11 | -8
COC(=O)c1sc(C(C)(C)C)cc1CS(=O)(=O)c1ccccn1 | 9 | 18 | -17 | 22* | -18 | 2
C=C1CCN(C(C)C(=O)O)S(=O)(=O)c2ccccc21 (configuration not stated) | 4 | 4 | 7 | -17 | 12 | -3
CCOC(=O)c1sc(NC(=O)CN2C(=O)NC3(CC(C)CC(C)(C)C3)C2=O)cc1C (configuration not stated) | -4 | 0 | -1 | -3 | -3 | -5
CSc1ccc2c(c1)N(CCC1CCCCN1C)c1ccccc1S2 (configuration not stated) | 4 | nt | nt | -19 | 100* | nt
O=C(NCCc1ccc(Cl)cc1)c1ccc(CS(=O)Cc2ccccc2Cl)o1 (configuration not stated) | 0 | -18 | 37* | -9 | 4 | -2
CN1CCN(CCOCCOc2ccc(Br)cc2Cl)CC1 | -14 | 0 | 1 | 3 | 3 | -9
CCCCCn1c(=O)[nH]c2cc(C(=O)N3CCN(C(=O)OCC)CC3)ccc2c1=O | -5 | -32 | 49* | 0 | 14 | -12
O=C1c2cccc3cccc(c23)C(=O)N1CCN1CCN(CC(O)COCc2ccc(Cl)cc2)CC1 (configuration not stated) | -7 | -13 | 6 | -13 | 5 | -7
CC(=O)Nc1c(Cl)cnn(-c2ccccc2)c1=O | 0 | 10 | -14 | 22* | -11 | -2
CN(C)C=NCCn1c(N2CCOCC2)nc2c1c(=O)n(C)c(=O)n2C | -2 | 3 | 0 | -4 | 5 | -4
Cc1ccc(C(=O)CC(C(=O)O)n2cnc([N+](=O)[O-])n2)cc1 (configuration not stated) | -2 | 11 | -1 | -1 | -10 | -6
